This note sets out measurements from ChEMBL document CHEMBL2157862, “A novel spirocyclic tropanyl-Δ²-isoxazoline derivative enhances citalopram and paroxetine binding to serotonin transporters as well as serotonin uptake” (Bioorg Med Chem, 2012).

Active and inactive are the calls of the source. The rule behind the calls is not given here.

Experiment [1] concerns the target Sodium-dependent serotonin transporter (Rattus norvegicus, UniProt P31652). The experiment can be described thus: Displacement of [3H]-citalopram from SERT in rat cortical membranes after 60 mins. The experiment is classed as cell membranes, Membrane. A digest of the protocol:
(§1)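 Frozen rat cortical membranes (washed pellets) in 50 mM Tris-HCl pH 7.4 with 120 mM NaCl and 5 mM KCl, incubated with [3H]citalopram with or without compound. Nonspecific binding defined with 10 µM (S)-citalopram. Bound radioactivity measured by filtration and scintillation counting. Mean ± S.E.M. of replicates; Student's t test vs vehicle.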

Experiment [2] has as its target Sodium-dependent serotonin transporter (Rattus norvegicus) (UniProt P31652). As to the kind of experiment: Displacement of [3H]-citalopram from SERT in rat cortical membranes at 10 uM after 60 mins. It counts as cell membranes. The following applies: Membrane. Summed up:
as §1

Experiment [3] has the same target. The experiment can be described thus: Increase of [3H]-citalopram binding to SERT in rat cortical membranes at 10 uM after 60 mins. It counts as cell membranes. As to conditions: Membrane. Summed up:
as §1

The target is the same in experiment [4]. As to the kind of experiment: Increase of SERT-mediated [3H]-5HT uptake in rat brain cortex synaptosomes at 10 uM after 7 mins by scintillation counting. It counts as subcellular. A digest of the protocol: (§2)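 Rat cortex P2 synaptosomes from 0.32 M sucrose homogenate, resuspended in HEPES-buffered saline pH 7.4 with glucose, ascorbate and pargyline. Aliquots equal to 3 mg tissue preincubated 7 min at 35 °C with compound. Uptake then ran 5 min after adding 100 nM [3H]5-HT, stopped by filtration, and counted by scintillation. Nonspecific uptake defined with 10 µM (S)-citalopram.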

Experiment [5] shares this target. The experiment can be described thus: Increase of [3H]-citalopram binding to SERT in rat cortical membranes after 60 mins. It counts as cell membranes. The following applies: Membrane. A digest of the protocol: as §1
The target is the same in experiment [6]. The experiment can be described thus: Increase of SERT-mediated [3H]-5HT uptake in rat brain cortex synaptosomes after 7 mins by scintillation counting. The experiment is classed as subcellular. A digest of the protocol: as §2
For experiment [7] the target is unchanged. As to the kind of experiment: Increase of [3H]-citalopram binding to SERT in rat cortical membranes at 10 to 30 uM after 60 mins. The experiment is classed as cell membranes. The following applies: Membrane. A digest of the protocol: as §1
The target is the same in experiment [8]. As to the kind of experiment: Increase of SERT-mediated [3H]-5HT uptake in rat brain cortex synaptosomes at 10 to 30 uM after 7 mins by scintillation counting. It counts as subcellular. A digest of the protocol:
as §2

The target is the same in experiment [9]. As to the kind of experiment: Increase of [3H]paroxetine binding to SERT in rat cortical membranes at 10 uM after 60 mins. It counts as cell membranes. As to conditions: Membrane. Summed up:
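Saturation binding in rat cortical membranes (Tris-HCl 50 mM pH 7.4, 120 mM NaCl, 5 mM KCl) at varied [3H]paroxetine concentrations, with or without 10 µM compound. Specific binding by scintillation counting. Mean ± SD of 4 replicates. One-site hyperbola fit gave Bmax and Kd.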

Experiment [10] addresses Sodium-dependent dopamine transporter (Rattus norvegicus, UniProt P23977). As to the kind of experiment: Displacement of [3H]-WIN35428 from DAT in rat striatal membranes after 90 mins. The experiment is classed as cell membranes, Membrane. A digest of the protocol:
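Frozen rat striatal membranes in 50 mM Tris-HCl pH 7.4 with 120 mM NaCl and 5 mM KCl, incubated 90 min at 4 °C with 2 nM [3H]WIN 35,428. Nonspecific binding defined with 3 µM nomifensine. Stopped by rapid filtration on albumin-presoaked GF/B filters, then scintillation counting.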

Experiment [11] has as its target Sodium-dependent serotonin transporter (Rattus norvegicus) (UniProt P31652). The experiment can be described thus: Increase of [3H]-citalopram binding to SERT in rat cortical membranes at 3 to 30 uM after 60 mins. The experiment is classed as cell membranes. As to conditions: Membrane. Summed up: as §1
Experiment [12] has the same target. As to the kind of experiment: Increase of SERT-mediated [3H]-5HT uptake in rat brain cortex synaptosomes at 3 to 100 uM after 7 mins by scintillation counting. It counts as subcellular. A digest of the protocol:
as §2

Sodium-dependent serotonin transporter (Rattus norvegicus), sequence (P31652 whole entry): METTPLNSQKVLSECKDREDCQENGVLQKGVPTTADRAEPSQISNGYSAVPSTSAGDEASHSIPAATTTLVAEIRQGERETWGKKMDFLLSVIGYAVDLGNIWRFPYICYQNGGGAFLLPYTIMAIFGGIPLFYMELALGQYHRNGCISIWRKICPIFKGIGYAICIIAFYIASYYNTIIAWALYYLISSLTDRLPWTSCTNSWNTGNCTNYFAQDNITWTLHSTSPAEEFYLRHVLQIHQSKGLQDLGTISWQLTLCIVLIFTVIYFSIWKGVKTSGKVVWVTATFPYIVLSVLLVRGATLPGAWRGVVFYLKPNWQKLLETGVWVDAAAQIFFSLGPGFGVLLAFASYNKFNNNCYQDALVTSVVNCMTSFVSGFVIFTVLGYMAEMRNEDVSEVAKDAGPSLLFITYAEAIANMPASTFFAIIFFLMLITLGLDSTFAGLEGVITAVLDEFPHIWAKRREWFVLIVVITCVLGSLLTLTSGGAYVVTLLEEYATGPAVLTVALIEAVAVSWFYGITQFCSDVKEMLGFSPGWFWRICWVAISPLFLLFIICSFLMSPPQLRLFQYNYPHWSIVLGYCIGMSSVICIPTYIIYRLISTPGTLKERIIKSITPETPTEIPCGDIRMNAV
Sodium-dependent dopamine transporter, sequence (P23977 whole entry): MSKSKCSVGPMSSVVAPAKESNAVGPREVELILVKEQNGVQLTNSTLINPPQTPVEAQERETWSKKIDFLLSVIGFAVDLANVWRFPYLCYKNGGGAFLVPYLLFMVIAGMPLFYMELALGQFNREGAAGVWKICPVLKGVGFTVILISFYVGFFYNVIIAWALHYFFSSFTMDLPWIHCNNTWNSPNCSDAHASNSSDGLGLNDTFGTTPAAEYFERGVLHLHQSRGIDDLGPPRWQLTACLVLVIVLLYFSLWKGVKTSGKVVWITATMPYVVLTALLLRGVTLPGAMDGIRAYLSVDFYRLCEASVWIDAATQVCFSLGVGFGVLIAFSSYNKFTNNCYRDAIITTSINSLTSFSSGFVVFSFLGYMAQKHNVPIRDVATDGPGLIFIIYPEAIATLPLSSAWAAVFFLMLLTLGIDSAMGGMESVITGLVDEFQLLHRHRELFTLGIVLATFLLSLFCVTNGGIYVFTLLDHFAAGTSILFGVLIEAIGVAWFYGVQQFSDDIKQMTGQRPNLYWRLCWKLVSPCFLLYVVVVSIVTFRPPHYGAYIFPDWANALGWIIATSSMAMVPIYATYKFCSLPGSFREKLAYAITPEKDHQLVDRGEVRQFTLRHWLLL
Sodium-dependent serotonin transporter, sequence (P31652 whole entry): as the sequence (P31652 whole entry) above

`CN1O[C@]2(CC1=O)C[C@H]1CC[C@@H](C2)N1` came in with an IC50 in [1] of 5 µM.
With `COC1=NO[C@]2(C1)C[C@H]1CC[C@@H](C2)N1C`, the inhibition entry in experiment [2] is “inactive”. Moreover, the Activity was 25% in experiment [3], 30% in experiment [4], “Dose-dependent effect” in [5] and “Dose-dependent effect” in experiment [6]. The result in [7], in experiment [8] and in [9] was Active.
As to `CCOC1=NO[C@]2(C1)C[C@H]1CC[C@@H](C2)[N+]1(C)C`, the IC50 in [10] turned out to be 5 µM. Also, the inhibition entry in experiment [2] was “inactive”.
With `CN1O[C@]2(CC1=O)C[C@H]1CC[C@@H](C2)N1C`, in experiment [2], the inhibition entry was “inactive”. The outcome in experiment [5] was inactive.
Regarding `C#CCOC1=NO[C@]2(C1)C[C@H]1CC[C@@H](C2)N1`, the inhibition entry in experiment [2] was “inactive”.
The same measure, in the same setting: to `BrC1=NO[C@]2(C1)C[C@H]1CC[C@@H](C2)N1` belongs “inactive”.
In experiment [10], `O=C1C[C@]2(C[C@H]3CC[C@@H](C2)N3)ON1` displayed an IC50 of 5 µM. Besides, the inhibition result in experiment [2] is “inactive”.
For the molecule `C#CCOC1=NO[C@]2(C1)C[C@H]1CC[C@@H](C2)N1C`, the inhibition entry in [2] is “inactive”.
Still for that read-out and setting: the entry for `COC1=NO[C@]2(C1)C[C@H]1CC[C@@H](C2)[N+]1(C)C` is “inactive”.
Regarding `c1ccc(COC2=NO[C@]3(C2)C[C@H]2CC[C@@H](C3)N2)cc1`, the IC50 in experiment [10] is 5 µM. In experiment [2], the inhibition entry is “inactive”.
In the same order, the values of `CCOC1=NO[C@]2(C1)C[C@H]1CC[C@@H](C2)N1` are 5 µM and “inactive”.
As for `C[N+]1(C)[C@@H]2CC[C@H]1C[C@@]1(CC(OCc3ccccc3)=NO1)C2`, the inhibition result in experiment [2] was “inactive”.
Still for that read-out and setting: to `C[N+]1(C)[C@@H]2CC[C@H]1C[C@@]1(CC(CO)=NO1)C2` belongs “inactive”.
On the same count and under the same terms, to `CN1[C@@H]2CC[C@H]1C[C@@]1(CC(OCc3ccccc3)=NO1)C2` belongs “inactive”; to `CCOC(=O)C1=NO[C@]2(C1)C[C@H]1CC[C@@H](C2)[N+]1(C)C`, “inactive”.
In turn, `CCOC1=NO[C@]2(C1)C[C@H]1CC[C@@H](C2)N1C` registered an IC50 in experiment [10] of 5 µM. Moreover, the inhibition result in experiment [2] is “inactive”. In [3], this molecule had an Activity of 11%. For the same molecule, the outcome in experiment [11] and in [12] was Active.
Take `CCOC(=O)C1=NO[C@]2(C1)C[C@H]1CC[C@@H](C2)N1C`: in [2], the inhibition entry is “inactive”.
For `C[N+]1(C)[C@@H]2CC[C@H]1C[C@@]1(CC(Br)=NO1)C2`, in experiment [2], the inhibition result is “inactive”.
On the same count and under the same terms, the entry for `CN1[C@@H]2CC[C@H]1C[C@@]1(CC(=O)NO1)C2` is “inactive”.
Same read-out and setting: to `CN1[C@@H]2CC[C@H]1C[C@@]1(CC(CO)=NO1)C2` belongs “inactive”.
For the molecule `COC1=NO[C@]2(C1)C[C@H]1CC[C@@H](C2)N1`, the inhibition result in experiment [2] is “inactive”.
Same read-out and setting: the entry for `CN1[C@@H]2CC[C@H]1C[C@@]1(CC(Br)=NO1)C2` is “inactive”; for `C#CCOC1=NO[C@]2(C1)C[C@H]1CC[C@@H](C2)[N+]1(C)C` it is “inactive”.
